Assay results as given in ChEMBL document CHEMBL1938370, “Structure-activity relationship studies of sulfonylpiperazine analogues as novel negative allosteric modulators of human neuronal nicotinic receptors” (J Med Chem, 2011).
The source made the active and inactive calls. No cut-off for these calls is given here.

Experiments:
[1] = molecular target: T1, Neuronal acetylcholine receptor; alpha4/beta2 (Homo sapiens, UniProt P17787+P43681); experiment: Agonist activity at human nAChR alpha4beta2 expressed in HEK ts201 cells assessed as increase in calcium mobilization at 30 uM measured every 1.5 sec by fluorescence analysis; type: functional, cell-based
[2] = molecular target: T2, Neuronal acetylcholine receptor; alpha3/beta4 (Homo sapiens, UniProt P30926+P32297); experiment: Agonist activity at human nAChR alpha3beta4 expressed in HEK ts201 cells assessed as increase in calcium mobilization at 30 uM measured every 1.5 sec by fluorescence analysis; type: functional, cell-based
[3] = molecular target: T1, Neuronal acetylcholine receptor; alpha4/beta2; experiment: Negative allosteric modulation of human nAChR alpha4beta2 expressed in HEK ts201 cells assessed as inhibition of epibatidine-induced calcium mobilization measured every 1.5 sec by fluorescence analysis; type: cell-based
In short: (§1)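 HEK ts201 cells stably expressing human α4β2 or α3β4 nAChRs were plated on poly-L-ornithine-coated wells at 2.0–2.3 × 10^5 cells/well and used ~24 h later. They were washed with HEPES-buffered Krebs and loaded with 50% Calcium 5 NW dye for 1 h at 24 °C in the dark. Test compound was given at 6 concentrations across 0.1–100 µM, with final DMSO 1% at the top concentration. The agonist was 1 µM epibatidine, and fluorescence (ex 485/em 525 nm) was read every ~1.5 s.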

[4] = molecular target: T2, Neuronal acetylcholine receptor; alpha3/beta4; experiment: Negative allosteric modulation of human nAChR alpha3beta4 expressed in HEK ts201 cells assessed as inhibition of epibatidine-induced calcium mobilization measured every 1.5 sec by fluorescence analysis; type: cell-based; in short: as §1
[5] = molecular target: T2, Neuronal acetylcholine receptor; alpha3/beta4; experiment: Noncompetitive inhibition of human nAChR alpha3beta4 expressed in HEK ts201 cells assessed as inhibition of epibatidine-induced calcium mobilization at 30 uM measured every 1.5 sec by fluorescence analysis; type: cell-based
In short: (§2)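 Epibatidine concentration-response curves were run with and without 30 µM modulator in HEK ts201 cells expressing human α4β2 or α3β4 nAChRs. Cells were loaded with Calcium 5 NW dye for 1 h at 24 °C in HEPES-buffered Krebs, and fluorescence (ex 485/em 525 nm) was monitored every ~1.5 s.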

[6] = molecular target: T1, Neuronal acetylcholine receptor; alpha4/beta2; experiment: Noncompetitive inhibition of human nAChR alpha4beta2 expressed in HEK ts201 cells assessed as inhibition of epibatidine-induced calcium mobilization at 30 uM measured every 1.5 sec by fluorescence analysis; type: cell-based; in short: as §2
[7] = molecular target: T1, Neuronal acetylcholine receptor; alpha4/beta2; experiment: Negative allosteric modulation of human nAChR alpha4beta2 expressed in HEK ts201 cells assessed as inhibition of epibatidine-induced calcium mobilization at 0.1 to 100 uM measured every 1.5 sec by fluorescence analysis; type: cell-based; in short: as §1
[8] = molecular target: T2, Neuronal acetylcholine receptor; alpha3/beta4; experiment: Negative allosteric modulation of human nAChR alpha3beta4 expressed in HEK ts201 cells assessed as inhibition of epibatidine-induced calcium mobilization at 0.1 to 100 uM measured every 1.5 sec by fluorescence analysis; type: cell-based; in short: as §1
[9] = molecular target: T1, Neuronal acetylcholine receptor; alpha4/beta2; experiment: Negative allosteric modulation of human nAChR alpha4beta2 expressed in HEK ts201 cells assessed as decrease in epibatidine-induced calcium mobilization up to 100 uM measured every 1.5 sec by fluorescence analysis; type: cell-based; in short: as §1
[10] = molecular target: T2, Neuronal acetylcholine receptor; alpha3/beta4; experiment: Negative allosteric modulation of human nAChR alpha3beta4 expressed in HEK ts201 cells assessed as decrease in epibatidine-induced calcium mobilization up to 100 uM measured every 1.5 sec by fluorescence analysis; type: cell-based; in short: as §1
[11] = molecular target: T1, Neuronal acetylcholine receptor; alpha4/beta2; experiment: Relative selectivity, ratio of IC50 for human nAChR alpha3beta4 expressed in HEK ts201 cells to IC50 for human nAChR alpha4beta2 expressed in HEK ts201 cells; type: cell-based

T1 sequence (P17787 whole entry): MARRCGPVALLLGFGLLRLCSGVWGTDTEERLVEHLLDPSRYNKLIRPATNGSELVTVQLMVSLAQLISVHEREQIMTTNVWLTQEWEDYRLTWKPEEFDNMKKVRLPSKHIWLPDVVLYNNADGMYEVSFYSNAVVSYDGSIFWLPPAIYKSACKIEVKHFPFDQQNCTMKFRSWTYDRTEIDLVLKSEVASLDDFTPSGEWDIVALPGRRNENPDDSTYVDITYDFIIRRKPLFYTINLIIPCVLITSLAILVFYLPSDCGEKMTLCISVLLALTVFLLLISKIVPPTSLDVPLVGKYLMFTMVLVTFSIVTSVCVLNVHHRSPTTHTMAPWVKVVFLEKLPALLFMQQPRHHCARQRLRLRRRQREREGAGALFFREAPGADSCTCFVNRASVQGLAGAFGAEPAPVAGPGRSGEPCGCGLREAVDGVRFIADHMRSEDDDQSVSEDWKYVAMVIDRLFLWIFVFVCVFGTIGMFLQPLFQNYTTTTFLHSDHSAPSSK
T1 sequence (P43681 whole entry): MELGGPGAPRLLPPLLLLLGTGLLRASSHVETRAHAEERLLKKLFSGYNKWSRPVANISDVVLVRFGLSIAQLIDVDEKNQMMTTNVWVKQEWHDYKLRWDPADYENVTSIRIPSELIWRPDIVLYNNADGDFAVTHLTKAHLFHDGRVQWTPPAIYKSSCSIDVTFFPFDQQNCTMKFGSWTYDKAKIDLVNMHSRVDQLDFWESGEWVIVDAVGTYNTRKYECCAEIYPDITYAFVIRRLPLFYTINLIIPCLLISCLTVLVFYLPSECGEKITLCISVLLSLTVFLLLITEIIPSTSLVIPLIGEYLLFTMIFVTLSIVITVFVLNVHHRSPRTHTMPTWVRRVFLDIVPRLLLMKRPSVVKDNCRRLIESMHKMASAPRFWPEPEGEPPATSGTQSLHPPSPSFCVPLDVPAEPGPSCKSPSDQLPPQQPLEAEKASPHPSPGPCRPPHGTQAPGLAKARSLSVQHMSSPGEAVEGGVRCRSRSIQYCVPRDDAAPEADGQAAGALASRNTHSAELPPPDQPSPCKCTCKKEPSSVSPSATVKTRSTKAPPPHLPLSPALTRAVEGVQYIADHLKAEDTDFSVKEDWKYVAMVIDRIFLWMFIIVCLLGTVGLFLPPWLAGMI
T2 sequence (P30926 whole entry): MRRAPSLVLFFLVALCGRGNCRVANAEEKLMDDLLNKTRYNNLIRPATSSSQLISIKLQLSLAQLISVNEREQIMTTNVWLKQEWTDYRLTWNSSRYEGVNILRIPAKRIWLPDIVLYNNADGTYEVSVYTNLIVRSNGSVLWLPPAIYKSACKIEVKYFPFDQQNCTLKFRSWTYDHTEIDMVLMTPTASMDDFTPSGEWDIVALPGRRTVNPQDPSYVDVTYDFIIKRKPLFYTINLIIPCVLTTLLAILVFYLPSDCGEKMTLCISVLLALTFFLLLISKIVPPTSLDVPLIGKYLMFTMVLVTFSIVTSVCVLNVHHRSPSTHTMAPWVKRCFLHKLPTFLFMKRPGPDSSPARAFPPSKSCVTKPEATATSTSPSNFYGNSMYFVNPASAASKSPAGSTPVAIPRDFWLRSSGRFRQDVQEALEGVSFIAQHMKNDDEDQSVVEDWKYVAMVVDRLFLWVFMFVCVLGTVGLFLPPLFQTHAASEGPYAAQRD
T2 sequence (P32297 whole entry): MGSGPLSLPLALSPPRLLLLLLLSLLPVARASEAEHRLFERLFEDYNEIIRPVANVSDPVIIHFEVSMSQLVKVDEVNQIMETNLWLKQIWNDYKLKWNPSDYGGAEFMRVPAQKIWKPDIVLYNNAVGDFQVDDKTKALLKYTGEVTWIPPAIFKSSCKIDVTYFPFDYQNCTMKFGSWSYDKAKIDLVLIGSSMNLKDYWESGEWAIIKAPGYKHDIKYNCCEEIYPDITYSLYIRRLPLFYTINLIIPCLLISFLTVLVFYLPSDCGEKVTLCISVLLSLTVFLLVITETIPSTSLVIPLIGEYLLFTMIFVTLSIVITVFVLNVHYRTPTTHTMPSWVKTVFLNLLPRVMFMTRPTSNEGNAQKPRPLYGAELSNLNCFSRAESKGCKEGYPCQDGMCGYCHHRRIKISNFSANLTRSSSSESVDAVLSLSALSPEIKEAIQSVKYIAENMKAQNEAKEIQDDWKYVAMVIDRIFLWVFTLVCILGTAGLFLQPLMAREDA

Row | Structure (SMILES) | Activity [1] | Activity [2] | IC50 [3] | IC50 [4] | other results
1 | COc1ccc(NC(=O)CN2CCN(S(=O)(=O)c3ccc(F)cc3)CC2)cc1 | inactive | inactive |  |  | 
2 | COc1ccc(S(=O)(=O)N2CCN(CC(=O)Nc3ccc(F)cc3)CC2)cc1 | inactive | inactive | 23.6 µM | 17.1 µM | 
3 | COC(=O)c1ccc(NC(=O)CN2CCN(S(=O)(=O)c3ccccc3F)CC2)cc1 | inactive | inactive | 12.4 µM | 11.2 µM | 
4 | O=C(CN1CCN(S(=O)(=O)c2ccccc2F)CC1)Nc1cc[nH]n1 | inactive | inactive |  |  | 
5 | O=C(CN1CCN(S(=O)(=O)c2ccccc2)CC1)Nc1ccccc1 | inactive | inactive | 9.6 µM | 16.4 µM | 
6 | O=C(CN1CCN(S(=O)(=O)c2ccc(F)cc2)CC1)Oc1ccccc1-c1ccccc1 | inactive | inactive | 12.2 µM | 23.8 µM | 
7 | O=C(CN1CCN(S(=O)(=O)c2ccccc2)CC1)Nc1ccccc1F | inactive | inactive | 4.1 µM | 4.6 µM | 
8 | O=C(CN1CCN(S(=O)(=O)c2ccc(F)cc2)CC1)Nc1ccccc1F | inactive | inactive |  |  | inhibition [5]: Active; inhibition [6]: Active
9 | O=C(CN1CCN(S(=O)(=O)c2ccc(F)cc2)CC1)Nc1ccc(F)cc1 | inactive | inactive |  |  | 
10 | O=S(=O)(c1ccc(F)cc1)N1CCNCC1 |  |  |  |  | Activity [7]: inactive; Activity [8]: inactive
11 | O=C(CN1CCN(S(=O)(=O)c2cccnc2)CC1)Nc1ccccc1F | inactive | inactive | 20.3 µM | 49.6 µM | 
12 | O=C(CN1CCN(S(=O)(=O)c2cccnc2)CC1)Nc1cc[nH]n1 | inactive | inactive |  |  | 
13 | O=C(CN1CCN(S(=O)(=O)c2ccc(F)cc2)CC1)Nc1cc[nH]n1 | inactive | inactive |  |  | 
14 | O=C(CN1CCN(S(=O)(=O)c2ccccc2F)CC1)Nc1ccc(C(=O)O)cc1 | inactive | inactive |  |  | IC50 [9]: > 100 µM; IC50 [10]: > 100 µM
15 | O=C(CN1CCN(S(=O)(=O)c2ccccc2F)CC1)Nc1ccccc1F | inactive | inactive |  |  | Ratio IC50 [11]: 12
16 | O=C(CN1CCN(S(=O)(=O)c2ccccc2F)CC1)Oc1ccccc1-c1ccccc1 | inactive | inactive | 20.9 µM | 23.5 µM | 
17 | O=C(CN1CCN(S(=O)(=O)c2ccccc2F)CC1)Nc1ccc(F)cc1 | inactive | inactive | 8 µM | 13.6 µM | 
18 | O=C(CN1CCN(S(=O)(=O)c2cccnc2)CC1)Nc1ccn[nH]1 |  |  | 83 µM |  | IC50 [10]: > 100 µM
19 | COc1ccc(S(=O)(=O)N2CCN(CC(=O)Nc3ccccc3F)CC2)cc1 | inactive | inactive | 13.4 µM | 15.4 µM | 
20 | O=C(CN1CCN(S(=O)(=O)c2ccccc2F)CC1)Nc1ccn[nH]1 |  |  |  |  | IC50 [9]: > 100 µM; IC50 [10]: > 100 µM
21 | COc1ccc(NC(=O)CN2CCN(S(=O)(=O)c3ccccc3F)CC2)cc1 | inactive | inactive | 17.1 µM | 19.1 µM | Ratio IC50 [11]: 1.1
22 | O=C(CN1CCN(S(=O)(=O)c2ccc(F)cc2)CC1)Nc1ccc2[nH]ncc2c1 | inactive | inactive |  |  | 
23 | COc1ccc(NC(=O)CN2CCN(S(=O)(=O)c3cccnc3)CC2)cc1 | inactive | inactive |  | 95 µM | IC50 [9]: > 100 µM
24 | O=C(CN1CCN(S(=O)(=O)c2ccc(F)cc2)CC1)Nc1ccccc1 | inactive | inactive |  |  | 
